This is an account of results in ChEMBL document CHEMBL5360543, “Designed multiple ligands for the treatment of type 2 diabetes mellitus and its complications: Discovery of (5-arylidene-4-oxo-2-thioxothiazolidin-3-yl)alkanoic acids active as novel dual-targeted PTP1B/AKR1B1 inhibitors” (Eur J Med Chem, 2023).

Activity calls are given as the source filed them. The rule behind the calls is not given here.

The target of test [1] is T1, Tyrosine-protein phosphatase non-receptor type 1 (Mus musculus) (UniProt P35821).
T1 sequence (whole entry): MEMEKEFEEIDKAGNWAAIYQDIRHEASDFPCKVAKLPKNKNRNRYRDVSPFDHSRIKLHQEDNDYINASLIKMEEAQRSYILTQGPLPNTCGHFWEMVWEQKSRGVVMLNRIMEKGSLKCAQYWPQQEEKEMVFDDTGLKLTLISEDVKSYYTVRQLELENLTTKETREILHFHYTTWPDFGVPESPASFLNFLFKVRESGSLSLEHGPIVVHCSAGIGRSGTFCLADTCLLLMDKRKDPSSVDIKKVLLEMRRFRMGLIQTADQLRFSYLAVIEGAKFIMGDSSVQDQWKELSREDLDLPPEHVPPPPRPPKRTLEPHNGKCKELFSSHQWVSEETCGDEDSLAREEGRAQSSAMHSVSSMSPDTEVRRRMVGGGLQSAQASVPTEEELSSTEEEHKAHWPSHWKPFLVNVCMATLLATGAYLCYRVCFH
As to the kind of experiment: Inhibition of PTP1B in mouse C2C12 cells assessed as increase in Akt phosphorylation by measuring increase in ratio of pAkt to Akt at 20 uM treated for 15 mins by western blot analysis. In kind it is cell-based. Put shortly:
(§1)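 C2C12 cells starved 24 h, then given 10 nM insulin, 20 µM compound, or both, for 15 min. Washed in cold PBS, lysed in 1X Laemmli buffer, run on SDS-PAGE, blotted to PVDF. Probed with antibodies to phospho-Akt and total Akt, with actin as loading control. Bands quantified; triplicate, mean ± SD (n = 3).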
On the technique in general: In western blotting, separated proteins are transferred to a membrane and probed.

In test [2] the target is T2, Aldo-keto reductase family 1 member B1 (Homo sapiens, UniProt P15121). As to the kind of experiment: Mixed non-competitive inhibition of human recombinant AKR1B1 expressed in Escherichia coli BL21(DE3)pLysS assessed as apparent dissociation constant for ESI complex using L-idose as substrate by secondary plot analysis. Put shortly:
(§2)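 AKR1B1 rates measured at varied L-idose concentrations with and without several inhibitor concentrations, then Lineweaver–Burk analysis. […] Tight binders fitted with the Morrison equation, KM for L-idose taken as 3.8 mM. At least three independent experiments.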

Test [3] addresses T3, Tyrosine-protein phosphatase non-receptor type 2 (Homo sapiens, UniProt P17706).
T3 sequence (P17706 whole entry): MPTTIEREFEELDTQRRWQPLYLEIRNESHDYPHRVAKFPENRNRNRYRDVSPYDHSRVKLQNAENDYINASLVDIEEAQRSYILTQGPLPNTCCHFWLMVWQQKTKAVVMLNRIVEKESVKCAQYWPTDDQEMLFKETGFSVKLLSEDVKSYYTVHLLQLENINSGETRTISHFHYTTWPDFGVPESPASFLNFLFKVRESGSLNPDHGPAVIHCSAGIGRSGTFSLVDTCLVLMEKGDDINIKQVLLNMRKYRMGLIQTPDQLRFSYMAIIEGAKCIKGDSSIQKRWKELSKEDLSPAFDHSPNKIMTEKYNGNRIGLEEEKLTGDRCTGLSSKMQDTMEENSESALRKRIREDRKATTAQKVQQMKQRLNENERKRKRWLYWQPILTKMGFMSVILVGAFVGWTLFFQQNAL
As to the kind of experiment: Inhibition of N-terminal polyHis-tagged human recombinant TC-PTPb (1 to 415 residues) expressed in Escherichia coli BL21(DE3)pLysS.

In test [4] the target is T2, Aldo-keto reductase family 1 member B1. As to the kind of experiment: Inhibition of human recombinant AKR1B1 expressed in Escherichia coli BL21(DE3)pLysS using L-idose as substrate by NADPH oxidation based absorbance analysis.
The target is the same in test [5]. As to the kind of experiment: Mixed non-competitive inhibition of human recombinant AKR1B1 expressed in Escherichia coli BL21(DE3)pLysS assessed as apparent dissociation constant for EI complex using L-idose as substrate by secondary plot analysis. Put shortly:
as §2

The subject of test [6] is C2C12. The test can be described thus: Effect on total Akt protein expression in mouse C2C12 cells at 20 uM incubated for 15 mins by SDS-PAGE analysis. It counts as functional, cell-based. Put shortly: as §1
Test [7] has as its target T1, Tyrosine-protein phosphatase non-receptor type 1 (Mus musculus). The test can be described thus: Inhibition of PTP1B in mouse C2C12 cells assessed as potentiation of insulin-induced Akt phosphorylation by measuring increase in ratio of pAkt to Akt at 20 uM treated for 15 mins in presence of insulin by western blot analysis. In kind it is cell-based. Put shortly: as §1

For test [8], the target named is T4, Tyrosine-protein phosphatase non-receptor type 1 (Homo sapiens) (UniProt P18031).
T4 sequence (whole entry): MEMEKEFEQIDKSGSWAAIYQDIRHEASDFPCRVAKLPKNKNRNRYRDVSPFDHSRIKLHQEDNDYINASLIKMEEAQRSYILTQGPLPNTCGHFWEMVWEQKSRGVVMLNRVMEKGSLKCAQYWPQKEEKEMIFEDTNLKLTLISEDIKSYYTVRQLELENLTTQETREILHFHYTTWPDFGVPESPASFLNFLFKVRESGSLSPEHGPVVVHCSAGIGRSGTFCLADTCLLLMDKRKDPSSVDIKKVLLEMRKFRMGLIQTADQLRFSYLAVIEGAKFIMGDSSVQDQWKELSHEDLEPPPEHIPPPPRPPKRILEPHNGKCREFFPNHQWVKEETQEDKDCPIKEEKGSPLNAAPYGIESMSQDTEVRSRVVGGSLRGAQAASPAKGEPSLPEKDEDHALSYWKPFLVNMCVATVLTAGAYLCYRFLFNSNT
The test can be described thus: Reversible inhibition of N-terminal polyHis-tagged human PTP1B1 (1 to 303 residues) expressed in Escherichia coli BL21(DE3)pLysS using pNPP as substrate pretreated with enzyme for 60 mins followed by 400-fold dilution with buffer containing substrate and measured after 15 mins by spectrophotometric analysis. The settings on record: time 75.0 min. Put shortly:
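PTP1B incubated 60 min at 37 °C with saturating inhibitor, then diluted 400-fold into assay buffer containing 2.5 mM pNPP. Stopped after 15 min with 0.2 M KOH; absorbance read at 400 nm. Normalized to enzyme diluted with DMSO; mean ± SEM (n = 3).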

Test [9] concerns C2C12. As to the kind of experiment: Insulin-mimetic activity in mouse C2C12 cells assessed as stimulation of 2-NBDG uptake at 20 uM pretreated with compound for 15 mins followed by 2-NBDG addition and measured after 3 hrs by flow cytometry. In kind it is functional, cell-based. The note with it: time 195.0 min. An outline of the steps: (§3)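 C2C12 cells serum-starved 24 h, then 15 min with 10 nM insulin, 20 µM compound, or both. Washed, then 3 h in starvation medium containing 40 µM 2-NBDG. Trypsinized, washed, and fluorescence measured by flow cytometry. Quadruplicate; mean fluorescence ± SD.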
On the technique in general: Flow cytometry measures light scatter and fluorescence of single cells or particles in a stream.

The subject of test [10] is C2C12. The test can be described thus: Effect on total Akt protein expression in mouse C2C12 cells at 20 uM incubated for 15 mins in presence of insulin by SDS-PAGE analysis. In kind it is functional, cell-based. An outline of the steps:
as §1

For test [11], the target named is T2, Aldo-keto reductase family 1 member B1. The test can be described thus: Ratio of Ki for human recombinant AKR1B1 expressed in Escherichia coli BL21(DE3)pLysS assessed as apparent dissociation constant for EI complex to Ki for human recombinant AKR1B1 expressed in Escherichia coli BL21(DE3)pLysS assessed as apparent dissociation constant for ESI complex. Put shortly:
as §2

Test [12] has as its system C2C12. As to the kind of experiment: Insulin-mimetic activity in mouse C2C12 cells assessed as stimulation of 2-NBDG uptake at 20 uM pretreated with compound and insulin for 15 mins followed by 2-NBDG addition and measured after 3 hrs by flow cytometry. It counts as functional, cell-based. The settings on record: time 195.0 min. An outline of the steps:
as §3

A word on the IC50: it is the concentration needed to halve the response being measured. On to `O=C(O)CN1C(=O)/C(=C/c2cccc(OCCCCc3ccccc3)c2)SC1=S`, for which the inhibition entry in [1], in test [7] and in test [8] was “Active” in each case. Further, the figures for the Ki in test [2] and in test [5] were 30 nM and 80 nM, respectively. The figures for the IC50 in [3] and in test [4] were 9000 nM and 60 nM, respectively. In addition, the result in the test on C2C12 [6] and in the test with C2C12 [10] was inactive. Further, the result in the test on C2C12 [9] and in the test with C2C12 [12] was Active. Also, in test [11], the Ratio Ki came to 2.

For the compound `O=C(O)CCN1C(=O)/C(=C/c2cccc(OCCCCc3ccccc3)c2)SC1=S`, the inhibition result in test [1], in [7] and in test [8] was “Active” in each case. Moreover, the Ki in test [2] was found to be 1100 nM; in [5] it was 4000 nM. The results for the IC50 in test [3] and in test [4] were 25800 nM and 2100 nM, respectively. Besides, the result in the test with C2C12 [6] and in the test on C2C12 [10] was inactive. In addition, the result with C2C12 [9] and in the test on C2C12 [12] was Active. For the same compound, in [11], the Ratio Ki worked out at 2.
